Bioassay records from PubChem BioAssay.
Hits are enriched below; roughly 2.8% of the tested compounds scored in any of these assays.
Yeast life ext = yeast lifespan extension. AID 775. inhibition of the nicotinamide effect, % at 10 µM. S. cerevisiae growth with nicotinamide, OD615; deaD strain in restrictive glucose medium. actives 0.68% (n = 130,000);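 active means inhibition above a set limit, placed 3 SD over the median of all compounds, cut at about 26% in these data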;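 further: 0% = nicotinamide-treated wells and 100% = cells grown without nicotinamide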
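Measured by: optical density (absorbance) at 615 nm; System: modified budding yeast, DeaD strain; Medium: restrictive CSMM-D dextrose medium; Timing: 4 h preincubation then 48 h treatment at 30 °C.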
Yeast growth inh = chemicals that inhibit yeast BB579 growth in restrictive medium (lifespan-shortening candidates). S. cerevisiae BB579 growth, OD615, 48 h. inhibition, % at 10 µM. actives 0.51% (n = 140,000);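 active means inhibition above a set limit, 3 SD over the mean compound inhibition, cut at about 44% in these data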
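System: DeaD yeast strain BB579; buffer or medium: CSMM-D dextrose restrictive medium; technique: OD at 615 nm; schedule: 4 h cell preincubation, 48 h compound exposure, 30 °C humidified; doses: single 10 µM dose; controls: amphotericin B 10 µg/mL, positive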
SDO1 yeast rescue = sdo1-depleted yeast growth rescue | S. cerevisiae sdo1-depleted JHY4D growth rescue, OD600 30 h; hits give high values; pdr5 snq2 efflux-pump mutant strain | actives 0.21% (n = 140,000) | z-score at 10 µM;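 active means z-score above 3 at both the 24 hr and the 30 hr optical density reads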;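 further: z-score against mean and SD of all compound wells on the same plate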
bCat KO growth = beta-catenin-lacking colon tumor cell growth suppression; viability, % at 10 µM; actives 1.5% (n = 140,000); AID 818; HCT116 beta-catenin knockout viability, CellTiter-Glo, 60 h; hits give low values;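 active means viability at or under a set limit, the compound median less 4 SD, cut at about 6% in these data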;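 further: 0% = Hyamine 1622 control at 20 µM and 100% = untreated cell control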
PTEN del growth = suppresses growth of cells with PTEN deletion; HCT116 PTEN-null viability, CellTiter-Glo, 60 h; hits give low values; viability, % at 10 µM; actives 1.2% (n = 140,000);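 active means viability at or below a set limit, 4 SD under the median of all tested compounds, cut at about 3.7% in these data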;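 further: PTEN knockout HCT116 line with beta catenin targeted HCT116 as companion control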
Numbers without * were called inactive.

Screening O=C(O)Cc1ccc2sc(-c3ccccc3)nc2c1 returned Yeast life ext -9, Yeast growth inh 49*, SDO1 yeast rescue 0.45, bCat KO growth 78 and PTEN del growth 91.
`CCn1cc([N+](=O)[O-])c(C(=O)N2N=C(c3ccc(O)c(OC)c3)CC2c2ccccc2O)n1` (stereo not drawn) gave Yeast life ext -2, Yeast growth inh -16, SDO1 yeast rescue 0.92, bCat KO growth 71 and PTEN del growth 68.
COc1cc(/C=c2\sc3nc(-c4ccncc4)nn3c2=O)ccc1OC(C)=O was read as Yeast life ext 33*, Yeast growth inh -39, SDO1 yeast rescue -1.4, bCat KO growth 88 and PTEN del growth 93.
c1ccc2nc(-c3nc4ccccc4o3)ccc2c1 was read as Yeast life ext -20, Yeast growth inh 8, SDO1 yeast rescue 0.27, bCat KO growth 50 and PTEN del growth 45.
`O=C1CN(C(=O)c2cc3ccccc3oc2=O)C(c2ccc(F)cc2)c2cc(Br)ccc2N1` (stereo not drawn) gave Yeast life ext 3, Yeast growth inh -1, SDO1 yeast rescue -0.64, bCat KO growth 91 and PTEN del growth 83.
c1ccc2c(c1)CCCC2C1=NCCN1 (stereo not drawn) was read as Yeast life ext 3, Yeast growth inh -31, SDO1 yeast rescue -1.2, bCat KO growth 0.8* and PTEN del growth 0.8*.
`CC1CCN(C(=O)CSc2nnc(-c3cc4ccccc4cc3O)n2Cc2ccco2)CC1` gave Yeast life ext -6, Yeast growth inh -26, SDO1 yeast rescue -0.91, bCat KO growth 81 and PTEN del growth 88.
Screening O=[N+]([O-])/C=C/c1cn(Cc2ccc(Cl)cc2)c2ccccc12 returned Yeast life ext 17, Yeast growth inh -39, SDO1 yeast rescue -1.9, bCat KO growth 10 and PTEN del growth 1.9*.
CCCCCCCOC(=O)C[N+](C)(C)CCOC1CC2CCC1(C)C2(C)C (stereo not drawn) was read as Yeast life ext -12, Yeast growth inh 100*, SDO1 yeast rescue -2.2, bCat KO growth 1.6* and PTEN del growth 1.3*.
c1ccc(-c2nc3c(ccc4ccccc43)[nH]2)nc1 was read as Yeast growth inh 72*, SDO1 yeast rescue -1.1, bCat KO growth 31 and PTEN del growth 40.
Screening CCN(C(=O)COC(=O)c1c2c(nc3ccccc13)/C(=C/c1ccccc1)CC(C)C2)C1CCS(=O)(=O)C1 (stereo not drawn) returned Yeast life ext -2, Yeast growth inh -23, SDO1 yeast rescue 0.63, bCat KO growth 37 and PTEN del growth 47.
`O=C(Nc1nc(-c2ccc(Cl)s2)cs1)c1cccs1` gave Yeast life ext -5, Yeast growth inh -26, SDO1 yeast rescue -2.2, bCat KO growth 57 and PTEN del growth 47.
Cc1cccc(/C=N/NC(=O)c2ccc(Br)cc2)c1 was read as Yeast life ext -2, Yeast growth inh -42, SDO1 yeast rescue 0.2, bCat KO growth 93 and PTEN del growth 76.
Screening Cc1ccc(-n2c(Cn3nc(C(F)(F)F)cc3C)n[nH]c2=S)cc1 returned Yeast life ext -13, Yeast growth inh 4, SDO1 yeast rescue -0.76, bCat KO growth 96 and PTEN del growth 101.
O=C(C1=C(O)/C(=C/c2ccc(O)cc2)CCC1)C(F)(F)F was read as Yeast growth inh 100*, SDO1 yeast rescue -2.4, bCat KO growth 66 and PTEN del growth 72.
`Cc1ccc2nc(/C(C#N)=N/O)[nH]c2c1` gave Yeast life ext 11, Yeast growth inh -24, SDO1 yeast rescue 0.93, bCat KO growth 88 and PTEN del growth 107.
For CSCCC(NS(=O)(=O)c1ccc(Cl)cc1)C(=O)OCC(=O)N(C(C)C)C(C)C (stereo not drawn) the results were Yeast life ext -2, Yeast growth inh -31, SDO1 yeast rescue -0.46, bCat KO growth 98 and PTEN del growth 98.
For O=[N+]([O-])c1ccc(-c2cnc(SC(c3ccccc3)c3ccccc3)[nH]2)cc1 the results were Yeast life ext -2, Yeast growth inh -34, SDO1 yeast rescue -1.3, bCat KO growth 3.9* and PTEN del growth 23.
CCCCNC(=S)N(Cc1c(C)noc1C)c1ccccc1 was read as Yeast life ext 0, Yeast growth inh -17, SDO1 yeast rescue 0.6, bCat KO growth 89 and PTEN del growth 77.
CCCCCC/C(=N/O)c1ccccn1 was read as Yeast life ext -19, Yeast growth inh 100*, SDO1 yeast rescue -2.4, bCat KO growth 4.2* and PTEN del growth 4.
Screening CCOC(=O)c1cnc(-n2nc(C)cc2C)nc1NCCc1ccccc1 returned Yeast life ext -15, Yeast growth inh 52*, SDO1 yeast rescue -2.2, bCat KO growth 2.2* and PTEN del growth 2.9*.
`O=C(Oc1c(Cl)cc(Cl)c2cccnc12)c1ccco1` gave Yeast life ext -20, Yeast growth inh 2, SDO1 yeast rescue -1.9, bCat KO growth 3.5* and PTEN del growth 13.
Cc1cc(C(=O)COC(=O)c2ccc[nH]c2=O)c(C)n1-c1ccc(Br)cc1 was read as Yeast life ext -7, Yeast growth inh 91*, SDO1 yeast rescue 1.3, bCat KO growth 85 and PTEN del growth 92.
CCCC(=O)c1ccc(-c2ccccc2)cc1 was read as Yeast life ext -8, Yeast growth inh 13, SDO1 yeast rescue 1.1, bCat KO growth 92 and PTEN del growth 96.
CC(NC(=O)CSC(=S)N(C)C)C12CC3CC(CC(C3)C1)C2 (stereo not drawn) was read as Yeast life ext 12, Yeast growth inh -37, SDO1 yeast rescue 0.21, bCat KO growth 88 and PTEN del growth 80.
For S=C(Nc1ccccn1)c1ccccn1 the results were Yeast life ext -11, Yeast growth inh -6, SDO1 yeast rescue -0.14, bCat KO growth 1.9* and PTEN del growth 1.8*.
For CCC(C)(C)NC(=O)C(c1ccc(C)o1)N(Cc1cccs1)C(=O)Cn1nnc2ccccc21 (stereo not drawn) the results were Yeast life ext 1, Yeast growth inh -32, SDO1 yeast rescue -0.5, bCat KO growth 2.8* and PTEN del growth 2.4*.
For Cc1ccc(C)c2[nH]c(=O)c(CN(CCN3CCCC3)C(=O)Nc3cccc(Cl)c3)cc12 the results were Yeast life ext 1, Yeast growth inh -47, SDO1 yeast rescue -1.2, bCat KO growth 3.0* and PTEN del growth 1.8*.
Screening CS/C(=N\S(=O)(=O)c1cccs1)Nc1ccc(Cl)cc1 returned Yeast life ext 6, Yeast growth inh -35, SDO1 yeast rescue -0.45, bCat KO growth 75 and PTEN del growth 76.
`COc1ccc(C2=NOC(C(=O)NCCCN3CCOCC3)C2)cc1` (stereo not drawn) gave Yeast life ext -3, Yeast growth inh -4, SDO1 yeast rescue -0.49, bCat KO growth 97 and PTEN del growth 99.
